# ChEMBL document CHEMBL3576865, “Structure-activity relationships of lysophosphatidylserine analogs as agonists of G-protein-coupled receptors GPR34, P2Y10, and GPR174” (J Med Chem, 2015)
# Calls of active or inactive are those of the source. No cut-off for these calls is given here.
# Target: Putative P2Y purinoceptor 10 (Mus musculus) (UniProt Q8BFU7)
# Assay: Agonist activity at mouse P2Y10 receptor expressed in McA-RH7777 cells assessed as actin stress fiber formation at 1 uM after 30 mins by confocal microscopy
# Type: cell-based
# Summary of the method: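 McA-RH7777 cells stably expressing mouse P2Y10, or mock retrovirus-infected, were grown on collagen I and serum-starved 1 h. They were stimulated with 1 μM compound in serum-free DMEM containing 0.01% fatty-acid-free BSA. […] F-actin fibers were imaged by confocal microscopy.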
# Putative P2Y purinoceptor 10 (Mus musculus), sequence (Q8BFU7 whole entry): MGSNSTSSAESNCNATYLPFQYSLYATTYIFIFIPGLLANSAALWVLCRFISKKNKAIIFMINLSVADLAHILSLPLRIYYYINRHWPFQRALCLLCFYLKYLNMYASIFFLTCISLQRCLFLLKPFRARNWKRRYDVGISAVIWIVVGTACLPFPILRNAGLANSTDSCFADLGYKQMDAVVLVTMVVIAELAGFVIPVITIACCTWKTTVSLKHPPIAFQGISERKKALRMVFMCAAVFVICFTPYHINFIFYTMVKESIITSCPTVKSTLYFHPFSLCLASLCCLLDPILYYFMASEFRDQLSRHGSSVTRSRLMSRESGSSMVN
row,Structure (SMILES),Activity
1,CCCCCCCCCCCOc1cccc(CCC(=O)NC[C@@H](O)COP(=O)(O)O[C@@H](C)[C@H](N)C(=O)O)c1,inactive
2,CCCCCCCC/C=C\CCCCCCCC(=O)OC[C@@H](O)COP(=O)(O)OC[C@H](N)C(=O)O,Active
3,CCCCCCCCCCCOc1ccccc1CCC(=O)OCCCOP(=O)(O)OC[C@H](N)C(=O)O,Active
4,CCCCCCCCCCCOc1ccccc1CCC(=O)OCC(F)(F)COP(=O)(O)OC[C@H](N)C(=O)O,Active
